The target in data set [1] is T1, recombinant mouse CRT (calreticulin) (Mus musculus, UniProt P14211).
T1 sequence (P14211 18-416): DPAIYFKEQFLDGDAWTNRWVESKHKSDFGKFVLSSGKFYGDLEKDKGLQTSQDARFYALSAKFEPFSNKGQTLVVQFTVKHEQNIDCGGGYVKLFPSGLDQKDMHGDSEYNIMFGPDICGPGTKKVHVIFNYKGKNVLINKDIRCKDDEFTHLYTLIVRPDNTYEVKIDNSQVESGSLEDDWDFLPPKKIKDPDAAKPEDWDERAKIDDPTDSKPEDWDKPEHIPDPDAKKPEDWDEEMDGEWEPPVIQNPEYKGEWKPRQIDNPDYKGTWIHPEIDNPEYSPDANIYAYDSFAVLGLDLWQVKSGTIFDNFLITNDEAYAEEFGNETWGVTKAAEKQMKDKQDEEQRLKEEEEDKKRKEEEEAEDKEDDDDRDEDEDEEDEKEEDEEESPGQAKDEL
Kind of data set: Surface plasmon resonance binding to immobilized CRT. As to conditions: SPR, 25°C, 10 mM HEPES pH 7.4, 50 mM KCl, 0.5 mM CaCl2, 100 μM ZnCl2, 0.005% surfactant P-20; mouse CRT immobilized 3000 RU; 10 μl/min; mean ± SEM. In general terms: In SPR one partner is held on a chip, and binding of the other changes the refractive index at the surface.

Data set [2] has as its system osteoclast formation of BMCs harvested from CIA mice. Kind of data set: Ex vivo OC differentiation of BMCs from treated CIA mice. In kind it is in vivo, mouse. Particulars: 6 days OC-differentiating culture, dose-dependent pattern. Put shortly:
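DBA/1 mice (7 weeks) were immunised intradermally at the tail base with 100 μg chicken CII in CFA. They received test compound intraperitoneally once weekly at 0.0, 0.8, 8 or 80 ng/gm BW in 50 μl PBS. Bone marrow cells were then cultured for 6 days under OC-differentiating conditions (M-CSF 10 ng/ml; RANKL 20 ng/ml added after day 2). TRAP-positive multinucleated cells (>3 nuclei) were counted.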

Data set [3] has as its system osteoclasts in CIA joint tissues. Kind of data set: OC abundance in joint tissue of CIA mice. In kind it is in vivo, mouse. Particulars: various doses incl. 'subclinical'; N=10 PBS, 5 per treatment group; TRAP. Summed up:
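Limbs from CIA mice given weekly i.p. test compound or PBS decalcified 14 days in 10% EDTA, paraffin-embedded, serially sectioned and stained for TRAP (or H&E). TRAP-positive multinucleated cells counted; total across front and rear paws and knees, mean ± SEM. N=10 PBS, 5 per treatment group.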

For data set [4], the system named is collagen-induced arthritis in DBA/1 mice. Kind of data set: Collagen-induced arthritis: onset, incidence, arthritis score. As to conditions: i.p.; for disease incidence: log-rank (Mantel-Cox). In kind it is in vivo, mouse.
For data set [5], the system named is bone damage in CIA mice. Briefly: X-ray radiological scoring of bone damage in CIA mice. Particulars: 0.8 and 8.0 ng/gm BW, N = 10, score 0-5. It counts as in vivo, mouse. Summed up: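 CIA mice dosed weekly i.p. with 0.8 or 8.0 ng/gm BW test compound or PBS. Limbs X-rayed on a microradiography system (anode current 25mA, 4.5 s exposure). Coded films scored blind by a rheumatologist, front and rear paws separately, 0–5 (none to complete joint destruction). N=10.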

Data set [6] deals with NO signaling. Particulars: ref [11]; cited from earlier work.
Data set [7] deals with bovine cortical bone disks / mouse BMC-derived OCs. Kind of data set: Ex vivo degradation of bovine bone disks. It counts as cell-based. As to conditions: 100 nM c(HS4-4), mouse BMCs, 10 days, OC counts and resorption pits. Summed up:
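Bovine cortical bone disks (5-mm) were sonicated in water, stored dry, and sterilised in ethanol plus 30 min UV. Culture ran 10 days, medium renewed every other day. TRAP-positive OCs per disk were counted; cells were sonicated off in ammonium hydroxide; disks were stained with 1% toluidine blue for 30 s; pits were counted across the whole surface by reflected light. Mean ± SEM.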

Data set [8] relates to erosive bone damage in CIA mice. Kind of data set: Micro-CT of bone damage in CIA mice. It counts as in vivo, mouse. As to conditions: all treated mice, various doses. Put shortly:
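Limbs from arthritic mice fixed in 10% formalin, stored in 70% ethanol, scanned in water: 80 kV, 80 μA, 0.508 mm Al filter plus acrylic beam flattener, 1600 ms/frame, 400 views at 0.5°, 4 frames averaged, 2×2 binning, 18 μm voxels. Bone masks for carpals, tarsals, calcaneus, talus, phalanges; thresholds 2000 HU cortical, 1200 HU trabecular.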

The subject of data set [9] is TRAP-positive mononuclear (pre-OC) bone marrow cells. Kind of data set: Pre-OC abundance in bone marrow of CIA mice. In kind it is in vivo, mouse. Summed up:
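Fresh bone marrow cells harvested from CIA mice dosed weekly i.p. with various amounts of test compound or PBS; TRAP staining used to enumerate pre-osteoclasts.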

For data set [10], the system named is osteoclast differentiation of DBA/1 mouse BMCs. Kind of data set: In vitro OC differentiation, mouse bone marrow cells. It counts as cell-based. Particulars: M-CSF + RANKL, 6 days.
The subject of data set [11] is ROS production in RAW 264.7 pre-OC cells. Kind of data set: ROS production. It counts as cell-based, mouse. As to conditions: RAW 264.7, 3 × 10^4/well, in words. Summed up: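 RAW 264.7 cells, 3×10^4 per well, exposed to various test compound concentrations and loaded with CM-H2DCFDA. Fluorescence (ex 488/em 515 nm) read every 5 min over 500 min; ROS expressed as FU/min.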

Data set [12] has as its system bone matrix degradation by DBA/1 mouse BMC-derived OCs. Kind of data set: Degradation of artificial. In kind it is cell-based. As to conditions: 100 nM c(HS4-4), primary DBA/1 BMCs, day 15, Von Kossa. Put shortly:
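Test compound (100 nM) or PBS was added to mouse BMC cultures on osteoblast-derived matrix. SaOS-2 cells (12,000/well) grew in McCoy's 5A/15% FBS; at 80–90% confluence they were switched to osteoblast differentiation medium (10% FBS, 2mM glutamine, ascorbic acid, 10mM β-glycerol phosphate) for 20–25 days, then removed with 15mM NH4OH. DBA/1 BMCs (200,000/well) received M-CSF 10 ng/ml for 2 days, then M-CSF plus RANKL 20 ng/ml. At day 15, cells were removed; remaining matrix was Von Kossa-stained, photographed and area-quantified.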

The test system of data set [13] is NO signaling. Briefly: NO signaling activation. It counts as cell-based. Particulars: read-out: EC50 NO, Table I.
Data set [14] has as its system osteoclast differentiation of DBA/1 mouse BMCs. Particulars: 15-mer linear peptide; ref [10]; cited from earlier work.
In data set [15] the test system is trypsin/chymotrypsin. Particulars: linear peptidic SE ligand, completely degraded; ref [11]; cited from earlier work.
Data set [16] concerns collagen-induced arthritis in mice. Particulars: 15-mer SE peptidic ligand in vivo in mice; ref [10]; cited from earlier work.
[17] abbreviates: 80 ng/gm BW per week, N=10 per group.
Setting [18] is: 800 ng/gm BW per week, N=10 per group.

Broadly, the EC50 is the midpoint of the concentration-response curve.

As for 70-QKRAA-74 [70-74*0401], in data set [1], the “Affinity to CRT, ka” value was 2.9 ± 2.9 ×10^2 1/Ms and the “Affinity to CRT, kd” value was 5.6 ± 5.1 ×10^−3 1/s.
Take cQKRAA [c(HS4-4)]: the “OCs formed ex vivo by BMCs from treated CIA mice” value in data set [2] is given as “significantly higher numbers of OCs in a similar dose-dependent pattern”. In data set [3], the “OC numbers in arthritic joints” value was “significantly higher numbers of OCs”. For the same substance, the “CIA soft tissue disease parameters (onset, incidence, score)” value in data set [4] (0.8 ng/gm BW per week) is recorded as “no effect on any of the three CIA soft tissue disease parameters”. Also, the “CIA soft tissue disease parameters (onset, incidence, score)” value in data set [4] (8.0 ng/gm BW per week) was “no effect on any of the three CIA soft tissue disease parameters”. Moreover, in data set [4] (setting [17]), the disease onset result is reported as “significantly facilitated disease onset” and the disease incidence result is “increased disease incidence”. The “mean arthritis scores (joint swelling)” value in [4] (80 ng/gm BW per week, N=10 per group, 4-point scale per paw) is “significantly increased mean arthritis scores”. For the same substance, the “mean arthritis scores, effect in the higher dose” value in data set [4] (800 ng/gm BW per week ("the higher dose"), N=10 per group) was “but not in the higher dose”. Moreover, in data set [4] (setting [18]), the disease onset entry is recorded as “significantly facilitated disease onset” and the disease incidence result is listed as “increased disease incidence”. The “bone damage (radiological score, X-ray)” value in data set [5] is recorded as “significantly higher bone damage”. In data set [6], the “NO signaling activation, concentration” value is listed as “low nM concentrations”. In data set [7], the “degradation of bovine bone disks” value is “higher capacity to degrade artificial bone matrix and bovine bone disks ex vivo”. For the same substance, the “erosive bone damage (micro-CT)” value in data set [8] is listed as “more severe erosive bone damage”. Moreover, the “TRAP-positive pre-OC cells in bone marrow” value in data set [9] (80 ng/gm BW group) was “peak effect”. Further, in data set [9] (all c(HS4-4)-treated mice), the “TRAP-positive mononuclear (pre-OC) cells in bone marrow, dose dependence” value was “dose-dependent effect”. In data set [10], the “OC differentiation (in words)” value was “markedly enhanced OC differentiation in a dose-dependent manner”. Moreover, the ROS signaling result in data set [11] is reported as “activated ROS signaling”. Besides, the “degradation of artificial bone matrix” value in [12] is given as “higher capacity to degrade artificial bone matrix”. In [1], the “Affinity to CRT, ka” value is given as 2.7 ± 0.5 ×10^3 1/Ms and the “Affinity to CRT, kd” value is reported as 1.4 ± 0.2 ×10^−3 1/s. In addition, in data set [13], the EC50 amounted to 0.001 µM.
As to 65-KDLLEQKRAAVDTYC-79 [65-79*0401], in data set [14], the osteoclastogenesis activation entry is recorded as “can activate osteoclastogenesis”. Besides, in data set [15], the “time to complete degradation by trypsin/chymotrypsin” value was not above 30 min. For the same substance, the “effect on erosive bone damage in CIA” value in [16] is reported as “enhanced erosive bone damage in collagen-induced arthritis”. Further, in data set [1], the “Affinity to CRT, ka” value was 5.1 ± 4.8 ×10^4 1/Ms and the “Affinity to CRT, kd” value was 7.4 ± 3.1 ×10^−3 1/s. Besides, the EC50 in data set [13] worked out at 60 µM.

Source of the values: PMC3753203 (Journal of immunology (Baltimore, Md. : 1950), 2013).
